Assays:
[1] = target: T1, 5-hydroxytryptamine receptor 1A (Rattus norvegicus, UniProt P19327); assay: Ability to bind to central serotonin 5-hydroxytryptamine 1A receptor in vitro in hippocampus of the rat brain using [3H]8-OH-DPAT radioligand; type: tissue-based
T1 sequence (P19327 whole entry): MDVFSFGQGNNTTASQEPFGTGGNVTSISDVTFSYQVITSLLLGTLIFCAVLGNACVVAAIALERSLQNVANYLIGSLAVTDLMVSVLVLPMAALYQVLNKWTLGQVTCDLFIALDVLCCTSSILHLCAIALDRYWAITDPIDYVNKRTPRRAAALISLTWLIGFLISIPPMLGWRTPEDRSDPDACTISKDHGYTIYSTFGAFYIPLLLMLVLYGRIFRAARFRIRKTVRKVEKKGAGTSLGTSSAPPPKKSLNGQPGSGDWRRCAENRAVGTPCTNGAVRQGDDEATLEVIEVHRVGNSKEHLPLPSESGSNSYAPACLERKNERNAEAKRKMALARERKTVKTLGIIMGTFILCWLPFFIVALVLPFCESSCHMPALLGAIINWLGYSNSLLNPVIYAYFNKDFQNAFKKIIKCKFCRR
Outline: (§1)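 Competition binding in rat brain tissue: hippocampus with [3H]-8-OH-DPAT (5-HT1A); cortex with [3H]-ketanserin (5-HT2A) or [3H]-prazosin (α1). Ki from at least three experiments using 10–14 concentrations (10⁻¹⁰–10⁻⁵ M), each in triplicate.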

[2] = target: 5-hydroxytryptamine receptor 2A (Rattus norvegicus, UniProt P14842); assay: Ability to bind to central serotonin 5-hydroxytryptamine 2A receptor in vitro in cortex of the rat brain using [3H]ketanserin radioligand; type: tissue-based; outline: as §1
Mus musculus = species on record: Mus musculus; assay: Ability to inhibit 8-OH-DPAT-induced hypothermia was taken as a measure of presynaptic antagonistic activity; Antagonist; type: functional, organism-based; conditions: filed as antagonist
[3] = target: T2, 5-hydroxytryptamine receptor 1A (Mus musculus) (UniProt Q64264); assay: Compound was tested for hypothermia with the activation of presynaptic 5-HT1A receptor agonist (8-OH-DPAT) in mice; Antagonist; type: functional; conditions: filed as antagonist
T2 sequence (whole entry): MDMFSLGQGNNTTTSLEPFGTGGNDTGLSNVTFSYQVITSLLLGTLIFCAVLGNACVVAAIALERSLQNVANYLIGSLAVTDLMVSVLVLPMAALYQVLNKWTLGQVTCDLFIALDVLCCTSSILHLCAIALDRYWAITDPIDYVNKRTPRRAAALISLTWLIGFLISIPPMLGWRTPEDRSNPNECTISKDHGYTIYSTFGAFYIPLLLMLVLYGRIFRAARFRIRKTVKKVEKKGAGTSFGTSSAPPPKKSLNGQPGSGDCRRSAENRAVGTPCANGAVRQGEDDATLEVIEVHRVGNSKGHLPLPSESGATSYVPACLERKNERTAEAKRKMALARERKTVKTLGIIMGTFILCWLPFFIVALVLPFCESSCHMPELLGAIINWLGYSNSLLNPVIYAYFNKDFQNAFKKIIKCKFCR

Chain of 5-hydroxytryptamine receptor 2A (P14842 whole entry): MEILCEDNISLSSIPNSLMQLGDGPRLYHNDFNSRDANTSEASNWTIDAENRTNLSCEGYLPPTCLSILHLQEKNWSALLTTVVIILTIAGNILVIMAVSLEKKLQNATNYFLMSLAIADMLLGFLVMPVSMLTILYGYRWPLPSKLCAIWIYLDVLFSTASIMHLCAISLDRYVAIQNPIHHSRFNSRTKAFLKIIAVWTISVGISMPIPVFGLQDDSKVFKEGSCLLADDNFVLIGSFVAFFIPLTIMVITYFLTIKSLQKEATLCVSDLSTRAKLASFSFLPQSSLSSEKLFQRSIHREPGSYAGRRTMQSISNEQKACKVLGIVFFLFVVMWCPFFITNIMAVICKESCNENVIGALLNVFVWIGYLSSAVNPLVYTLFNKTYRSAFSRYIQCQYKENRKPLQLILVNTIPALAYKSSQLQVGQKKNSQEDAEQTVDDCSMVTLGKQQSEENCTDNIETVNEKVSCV

## Cn1c(=O)c2c(nc3nc(NCCN4CCN(c5ccccc5)CC4)ccn32)n(C)c1=O
[1]
  Ki: 0.0115 µM
[2]
  Ki: 0.326 µM
Mus musculus
  Functional profile: Antagonist
[3]
  Functional profile: Antagonist

— ChEMBL document CHEMBL1137076, “New arylpiperazine 5-HT(1A) receptor ligands containing the pyrimido[2,1-f]purine fragment: synthesis, in vitro, and in vivo pharmacological evaluation” (J Med Chem, 2004)
